# Reference: publication PMC9054602 (RSC Advances, 2020)
# How the values were obtained:
# PRRSV CH-1a strain = assay: Antiviral activity by IFA, PRRSV CH-1a in MARC-145 cells; type: cell-based; conditions: Porcine reproductive and respiratory syndrome virus, MARC145
# Outline: (§1)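 MARC-145 monolayers infected at 0.05 MOI for 2 h at 37 °C. Inoculum removed and fresh medium with serial compound concentrations added. Cells then fixed in 4% paraformaldehyde, permeabilized with Triton X-100, blocked with BSA and stained for N protein (mAb 4A5, 1:400, 4 °C overnight), with Alexa 568 secondary and DAPI. Red and blue ODs digitized; protection % derived against DMSO wells. EC50 by nonlinear regression; three independent experiments.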
# PRRSV VR2332 strain = assay: Antiviral activity by IFA, PRRSV VR2332 in MARC-145 cells; type: cell-based; conditions: Porcine reproductive and respiratory syndrome virus, MARC145
# Outline: as §1
# PRRSV NADC30-like strain = assay: Antiviral activity by IFA, PRRSV NADC30-like in MARC-145 cells; type: cell-based; conditions: Porcine reproductive and respiratory syndrome virus, MARC145
# Outline: as §1
# PRRSV GD-XH strain = assay: Antiviral activity by indirect immunofluorescence assay; type: cell-based, porcine reproductive and respiratory syndrome virus; conditions: MARC-145 cells; for EC50: Porcine reproductive and respiratory syndrome virus, MARC145, PRRSV GD-XH (0.05 MOI), IFA at 48 hpi; for Selectivity index (SI): ratio of CC50 to EC50, PRRSV GD-XH
EC50 (PRRSV CH-1a strain) [µM],EC50 (PRRSV VR2332 strain) [µM],EC50 (PRRSV NADC30-like strain) [µM],EC50 (PRRSV GD-XH strain) [µM],Compound,Selectivity index (SI) (PRRSV GD-XH strain)
31.5 ± 2.8,22.3 ± 3.1,16.8 ± 2.1,23.7 ± 3.1,NC(=O)c1ncn([C@@H]2O[C@H](CO)[C@@H](O)[C@H]2O)n1 [Ribavirin],>27
11.3 ± 0.78,5.66 ± 0.52,5.03 ± 0.35,8.03 ± 0.93,"C[C@H]1[C@H](C)CC[C@]2(C(=O)O)CC[C@]3(C)C(=CC[C@@H]4[C@@]5(C)CC[C@H](O)C(C)(C)[C@@H]5CC[C@]43C)[C@H]12 [UA, Ursolic acid]",8.1
